Source: PubChem BioAssay AID1899 (The Scripps Research Institute Molecular Screening Center, 2009)
In all, about 300,000 compounds went through this assay and about 1,000 (0.33%) were called active.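 The calls were made as follows: active = inhibition above the mean of all tested compounds plus 3 SD, set per screening campaign (cut at about 45% in these data); inactive = the rest.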 Shown is part of a subset that was picked to be rich in actives.

Test system: HCV core protein (residues 1-106) dimerization
Test: blockers of core106 self-association – biochemical, TR-FRET, high-throughput, primary screen (AID 1899)
Settings: TR-FRET GST/Flag-core106 dimerization, 1536-well; at 5 µM; hits give high values
Summary of the method: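 Assay system – GST-tagged and Flag-tagged HCV core protein residues 1-106 · Quantity – core106 proteins, GST 13.5 nM and Flag 17 nM · Benchmarks – unlabelled core106 and no-GST-core106 wells · Read-out basis – percent inhibition of core106 dimerization signal · Detection – time-resolved FRET, ex 340 nm, em 617 and 671 nm · Schedule – 4 h at 22.5 °C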

inhibition, active:
O=C(CCCN1C(=O)/C(=C\c2ccco2)SC1=S)Nc1cccc2ccccc12 50.6%, Cc1ccc(CSCC2Nc3ccc(C(=O)N4CCN(c5ccc(F)cc5)CC4)cc3NC2=O)cc1 (stereo not given) 67%, CSc1ccc(-c2c(C#N)c(N)nc3c2c(C)nn3-c2ccccc2)cc1 49.1%, COC(=O)CCCC1=CC2=CC(=O)C(C)(OC(=O)c3cccs3)C(=O)C2=CN1c1cccc(C#N)c1 (stereo not given) 47.4%, CCC(c1nnnn1Cc1ccco1)N(Cc1cc2cc(OC)ccc2[nH]c1=O)C1CCCCC1 (stereo not given) 53.5%, O=C(Nc1ccc(S(=O)(=O)Nc2nccs2)cc1)c1cc(-c2ccncc2)nc2ccccc12 76%, Cn1c2ccccc2c(=O)c2c(=O)n(Cc3ccco3)c(COc3ccccc3)nc21 47.9%, Cc1cc(C2=NNC(=Nc3ccc(S(=O)(=O)N4CCOCC4)cc3)SC2)c(C)n1CC1CCCO1 (stereo not given) 55.5%, CSC1=N/C(=C\C=C\c2cccs2)C(=O)S1 60.2%, Cc1cc(C)c2nc(N3CCCC3)c(C#N)cc2c1 51.7%, Clc1ccccc1CSc1nnc(-c2ccco2)c(-c2ccco2)n1 60.8%

inhibition, inactive:
COc1cccc(/C=C2\Sc3ccc(C(=O)NCC4CCCO4)cc3N(C)C2=O)c1 (stereo not given) 4.72%, COCCN1C=C2C(=O)C(C)(OC(=O)C3CCCC3)C(=O)C=C2C=C1c1ccsc1 (stereo not given) -6.55%, Cn1cc(-c2ccccc2)cc(C#N)c1=O 7.52%, Cc1ccc(C(=O)c2coc3ccc(O)c(CN(C)C)c23)cc1 -5.01%, Cc1cc(S(=O)(=O)N2CCOCC2)ccc1OCC(=O)Nc1cccc(C(F)(F)F)c1 0.78%, COC(=O)c1ccc2c(=O)n(CCN3CCOCC3)c(SCC(=O)Nc3cccc(OC)c3)nc2c1 -0.68%, COc1ccccc1N(CC(=O)Nc1ccc(C(F)(F)F)cc1)S(C)(=O)=O -4.98%, Cc1nn(C(=O)c2ccoc2C)c(N)c1-c1ccccc1 -11.9%, Cc1ccc(NC(=S)NC(=O)/C=C/c2ccc(Cl)cc2)cc1 -5.71%, CC(C)c1ccccc1OCC(O)CN(CC(O)COc1cccc2ccccc12)C(C)C (stereo not given) -10.3%, C/C(=N\NC(=O)c1ccc(CSc2nc(C)cc(C)n2)cc1)C1CCCCC1 7.33%, O=C(CCCN1C(=O)/C(=C\c2ccccc2)SC1=S)Nc1ccccc1O 1.56%, COc1ccc(OC)c(CNC(=O)c2cc(=O)[nH]c3ccc(S(=O)(=O)N4CCCC4)cc23)c1 0.99%, O=S(=O)(Nc1ccc(O)c2ccccc12)c1ccc(OC(F)(F)F)cc1 -9.45%, C=CCOc1ccc(Cl)cc1CNCCCN1CCOCC1 12.2%, COc1ccc(NC(=O)c2cc(-c3ccc(C)o3)nc3ccccc23)cc1 17.9%, NC(=O)CCN1CCN(S(=O)(=O)/C=C/c2ccccc2)CC1 0.92%, Cc1ccc(/C=N/NC(=O)COc2ccccc2-c2ccccc2)cc1 -1.07%, Cc1ccc(C)c2[nH]c(=O)c(CN(Cc3cccnc3)C(=S)NCc3ccco3)cc12 7.88%, CN(CC(=O)Nc1cccc2c1CCCC2)S(=O)(=O)c1ccc(Cl)cc1 1.71%, C=CCC(Nc1ccccc1)c1cccc(OC)c1OC (stereo not given) 2.92%, CN(CCC(=O)Nc1cc(S(=O)(=O)N(C)C)ccc1Cl)CC(=O)Nc1ccc(F)cc1 -16.6%, COc1cc2c(C(=O)O)c(C)n(C)c2c2ccccc12 -16.5%, COc1ccc(OC)c(NC(=O)Cc2cccs2)c1 14.6%, Cc1ccc(C(=O)N/C(=C/c2ccc(-c3cccc([N+](=O)[O-])c3)o2)C(=O)NCCCN(C)C)cc1 -11.9%, COc1ccccc1N1CCN(CC(=O)NC(=O)NCc2ccco2)CC1 -7.99%, Cc1ccc(C(=O)N/C(=C\c2cn(S(=O)(=O)N(C)C)c3ccccc23)C(=O)N2CCCC2)cc1 15.1%, CCC(=O)Nc1c(C)n[nH]c1C 1.83%, N#CC1=C(N)Oc2c(ccc3cccnc23)C1c1ccncc1 (stereo not given) 3.58%, COC(=O)C1=C(C)NC2=C(C(=O)c3ccccc32)C1c1ccc(-c2ccc(C(=O)O)cc2)o1 (stereo not given) 5.77%, CC(=O)c1ccc(S(=O)(=O)N2CCN(C(=O)/C=C/c3ccc4ccccc4n3)CC2)cc1 34.5%, Nc1c(-c2ccc(F)cc2)cnc2ncnn12 0.37%, COc1ccc(S(=O)(=O)N2CCOC2CNC(=O)C(=O)NCc2ccc(F)cc2)cc1 (stereo not given) -0.93%, O=C(CN1CCN(S(=O)(=O)/C=C/c2ccccc2)CC1)Nc1ccc(N2CCOCC2)cc1 2.85%, CN(C)C=NC(=O)c1cccn1-c1ncc(C(F)(F)F)cc1Cl -0.36%, CCN1C(=NCCc2cccnc2)N[C@@H](c2ccccc2)[C@H](C(=O)OC)[C@H]1C 8.18%, Cc1cc(C)n(CCNC(=O)CC2C(=O)NCCN2Cc2ccc(C)o2)n1 (stereo not given) 2.72%, O=C(O)Cc1sc(-c2ccccc2)nc1-c1cccs1 5.73%, Cc1nnc(SC(C(=O)Nc2cc(Cl)cc(Cl)c2)c2ccccc2)[nH]c1=O (stereo not given) 4.94%, CC(=O)c1ccc(S(=O)(=O)N2CCC3(CC2)OCCO3)cc1 -8.35%, N#Cc1cccc(NC(=O)CN2CCCCCC2)c1 -0.12%, C[C@H]1CCC(=O)N([C@H](CSc2ccccc2)Cc2ccccc2)CC1 -3.23%, CCCn1c(O)c(CN2CCCC(C)C2)c(C)c(C#N)c1=O (stereo not given) -8.8%, CC1(c2nnc(-c3ccncc3)o2)CC(c2cccnc2)=NO1 (stereo not given) 1.13%
